Source: publication PMC6620028 (Cancer cell, 2019)
pEC50, pIC50: −log10 of the molar value. One block for each compound: values may come before it.

What was measured:
[1] = test system: OCI-AML2, OCI-AML3, TEX, Z138, HCT-116, HeLa, OC316, SUM159 cells; assay: Growth and viability of leukemia, lymphoma and solid tumor cell lines; assay type: cell-based, human; conditions: 72 hr
[2] = test system: AML and other cancers; conditions: early phase clinical trials against AML and other cancers, ref Arrillaga-Romany et al., 2017, Kline et al., 2016, Stein et al.; cited from earlier work
[3] = test system: normal hematopoietic cells; assay: Effect on normal hematopoietic cells; conditions: 72 hr
[4] = target: T1, human ClpP (recombinant WT) (Homo sapiens, UniProt Q16740); assay: ClpP FITC-casein degradation, cell-free fluorescence assay; assay type: biochemical; conditions: positive cooperativity
[5] = target: T1, human ClpP (recombinant WT); assay: ClpP AC-WLA-AMC fluorogenic peptide cleavage assay; assay type: biochemical; conditions: read-out: EC50, ClpP cleavage of AC-WLA-AMC; without ClpX
[6] = target: T1, human ClpP (recombinant WT); assay: ClpP Ac-Phe-hArg-Leu-ACC fluorogenic peptide cleavage assay; assay type: biochemical; conditions: read-out: EC50, ClpP cleavage of Ac-Phe-hArg-Leu-ACC; without ClpX
[7] = target: T1, human ClpP (recombinant WT); assay: ClpP Clptide fluorogenic peptide cleavage assay; assay type: biochemical; conditions: read-out: EC50, ClpP cleavage of FAPHMALVPC (Clptide); without ClpX
[8] = test system: primary AML patient samples; assay: Apoptosis in primary AML patient samples; assay type: cell-based, human; conditions: 72 hr; including high risk cytogenetics and molecular mutations
[9] = test system: CLPP+/+ T-REx HEK293 cells; assay: Alamar blue viability, CLPP+/+ T-REx HEK293; assay type: cell-based, human; conditions: T-REx HEK293, 72 hr
[10] = test system: CLPP-/- T-REx HEK293 cells; assay: Alamar blue viability, CLPP-/- T-REx HEK293; assay type: cell-based, human; conditions: T-REx HEK293, 72 hr
[11] = test system: ONC201-resistant Z138 cells (ONC-R Z138); assay: Growth and viability, ONC201-resistant Z138; assay type: cell-based, human; conditions: ONC-R Z138 compared with parental Z138
[12] = target: recombinant D190A ClpP (Homo sapiens, UniProt Q16740, D190A); assay: D190A ClpP enzymatic assays; assay type: biochemical; conditions: peptide or protein substrates
[13] = target: endogenous ClpP in OCI-AML2 (Homo sapiens, UniProt Q16740); assay: Cellular thermal shift assay; assay type: cell-based; conditions: at concentrations associated with activation in the enzymatic assays
[14] = target: ClpP (Homo sapiens, UniProt Q16740); assay: Gel-based α-casein degradation assay; assay type: biochemical; conditions: 3 hr, without ClpX
[15] = test system: Z138 cells with WT ClpP overexpression; assay: Z138 xenograft with WT ClpP overexpression; assay type: in vivo, NSG mice; conditions: ONC212 50 mg/kg every other day, oral gavage, WT ClpP group
Summary of the method: (§1)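 Female NSG mice (n = 7 per group) received two million luciferase-labelled Z138 cells transfected with a WT or D190A mutant CLPP-overexpressing vector. Engraftment was confirmed by bioluminescence imaging on day 9 post-transplantation. Test compound (50 mg/kg) or water vehicle was then given by oral gavage every other day until moribund. Tumour burden was followed weekly by IVIS luminescence until day 31, and survival was recorded.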

[16] = test system: Z138 cells with D190A ClpP overexpression; assay: Z138 xenograft with D190A ClpP overexpression; assay type: in vivo, NSG mice; conditions: ONC212 50 mg/kg every other day, oral gavage; D190A ClpP group
Summary of the method: as §1

[17] = test system: OCI-AML2 cells; assay: Alamar blue viability assay, OCI-AML2; assay type: cell-based, human; conditions: read-out: IC50, growth and viability, OCI-AML2, 72-hr exposure

T1 sequence (Q16740 57-277): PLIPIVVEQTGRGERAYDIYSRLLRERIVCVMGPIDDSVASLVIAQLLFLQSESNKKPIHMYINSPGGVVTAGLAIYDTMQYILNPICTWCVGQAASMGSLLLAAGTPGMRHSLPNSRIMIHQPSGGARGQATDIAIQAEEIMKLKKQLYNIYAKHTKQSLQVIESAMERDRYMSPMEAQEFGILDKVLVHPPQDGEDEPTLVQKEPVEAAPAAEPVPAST
Sequence of recombinant D190A ClpP (Q16740 57-277 D190A): as the sequence (Q16740 57-277) above, with D134A counted along it
Sequence of ClpP (Q16740 57-277): as the sequence (Q16740 57-277) above
Sequence of endogenous ClpP in OCI-AML2 (Q16740 57-277): as above

Compound: Cc1ccccc1CN1C(=O)C2=C(CCN(Cc3ccccc3)C2)N2CCN=C12 [ONC201]
IC50 values, growth and viability [1]: low micromolar
Serious adverse events in clinical trials [2]: without serious adverse events reported yet
Effect on normal hematopoietic cells [3]: had little effect

Compound: O=C1C2=C(CCN(Cc3ccccc3)C2)N2CCN=C2N1Cc1ccc(C(F)(F)F)cc1 [ONC212]
Hill coefficient (FITC-casein data) [4]: 4.98 ± 0.47
pEC50 [5]: 6.74
pEC50 [6]: 6.43
pEC50 [7]: 5.47
IC50 values, growth and viability [1]: nanomolar range
Apoptosis in primary AML patient samples [8]: induced apoptosis
Growth and viability of CLPP+/+ cells [9]: reduced the growth and viability
Growth and viability of CLPP-/- cells [10]: but not CLPP^−/− cells
Growth and viability / sensitivity of ONC201-resistant Z138 cells [11]: cross-resistant
Activation of proteolytic activity of D190A ClpP [12]: could not activate proteolytic activity
Binding of endogenous ClpP in cells (CETSA) [13]: bound endogenous ClpP
Degradation of α-casein by ClpP (SDS-PAGE) [14]: induced cleavage of α-casein without the need for ClpX
Tumor burden (luciferase, IVIS imaging) [15]: significantly reduced
Median survival ([15]; vehicle 49 days): 55 days
Tumor burden / anti-tumor activity (luciferase, IVIS imaging) [16]: no discernable anti-tumor activity
Effect on normal hematopoietic cells [3]: had little effect

Compound: COc1cccc2c1C(=O)c1c(O)c3c(c(O)c1C2=O)C[C@@](O)(C(=O)CO)C[C@@H]3O[C@H]1C[C@H](N)[C@H](O)[C@H](C)O1 [adriamycin]
Growth and viability / sensitivity of ONC201-resistant Z138 cells [11]: retained similar sensitivity

Compound: CC[C@]1(O)C[C@H]2CN(CCc3c([nH]c4ccccc34)[C@@](C(=O)OC)(c3cc4c(cc3OC)N(C=O)[C@H]3[C@@](O)(C(=O)OC)[C@H](OC(C)=O)[C@]5(CC)C=CCN6CC[C@]43[C@@H]65)C2)C1 [vincristine]
Growth and viability / sensitivity of ONC201-resistant Z138 cells [11]: retained similar sensitivity

pIC50 [17]: 4.30
Compound: Acyldepsipeptide 1 [ADEP1]
